Experimental data as given in ChEMBL document CHEMBL1133383, “Synthesis and enzyme inhibitory activities of a series of lipidic diamine and aminoalcohol derivatives on cytosolic and secretory phospholipases A2” (Bioorg Med Chem Lett, 2000).

Key:
[1] = target: T1, Cytosolic phospholipase A2 (Mus musculus) (UniProt P47713); experiment: (§1) Effect on cytosolic Phospholipase A2 (PLA2) activity at a concentration of 100 uM
T1 sequence (whole entry): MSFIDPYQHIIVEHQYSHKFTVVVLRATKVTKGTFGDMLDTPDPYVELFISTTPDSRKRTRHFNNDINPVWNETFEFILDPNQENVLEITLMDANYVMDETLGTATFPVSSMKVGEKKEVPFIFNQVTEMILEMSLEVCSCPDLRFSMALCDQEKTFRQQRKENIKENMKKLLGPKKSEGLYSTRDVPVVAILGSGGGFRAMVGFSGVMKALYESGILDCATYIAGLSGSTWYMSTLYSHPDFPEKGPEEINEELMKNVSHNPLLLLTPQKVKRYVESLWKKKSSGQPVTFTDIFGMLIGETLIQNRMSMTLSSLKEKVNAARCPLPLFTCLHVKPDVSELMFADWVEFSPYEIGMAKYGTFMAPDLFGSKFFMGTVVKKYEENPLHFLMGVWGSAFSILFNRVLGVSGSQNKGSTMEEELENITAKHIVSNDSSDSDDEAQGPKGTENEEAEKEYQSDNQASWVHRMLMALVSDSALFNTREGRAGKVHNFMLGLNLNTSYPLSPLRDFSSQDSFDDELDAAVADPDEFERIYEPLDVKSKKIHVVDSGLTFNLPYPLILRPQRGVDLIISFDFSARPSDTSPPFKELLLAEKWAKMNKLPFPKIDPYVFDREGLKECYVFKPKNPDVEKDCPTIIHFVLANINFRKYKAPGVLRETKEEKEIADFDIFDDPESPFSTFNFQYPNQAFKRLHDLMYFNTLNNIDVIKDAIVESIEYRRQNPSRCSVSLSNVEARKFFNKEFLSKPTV
Procedure, shortened: (§2)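 Group IV cytosolic PLA2 from the RAW 264.7 macrophage line. Percent inhibition was measured at a single test concentration and reported as mean ± SEM (n=6). IC50 was determined only for compounds reaching 50% inhibition at that concentration.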

[2] = target: T2, Phospholipase A2, membrane associated (Homo sapiens) (UniProt P14555); experiment: (§3) Inhibition of secretory PLA2 activity in human recombinant synovial enzyme using [3H]oleate labelled membranes at a concentration of 10 uM
T2 sequence (whole entry): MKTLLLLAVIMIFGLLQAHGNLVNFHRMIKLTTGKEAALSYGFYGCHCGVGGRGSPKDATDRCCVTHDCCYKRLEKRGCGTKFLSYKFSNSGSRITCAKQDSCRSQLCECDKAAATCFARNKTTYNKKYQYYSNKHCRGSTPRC
Procedure, shortened: (§4)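 Secretory PLA2 activity was measured using autoclaved [3H]oleate-labelled membranes as substrate. The enzyme was either group II human recombinant synovial PLA2 or group I porcine pancreatic PLA2. Percent inhibition at a single concentration is reported as mean ± SEM (n=6), with significance marked at P<0.05 and P<0.01.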

[3] = target: T3, Phospholipase A2, membrane associated (Homo sapiens, UniProt P14555); experiment: as §3; procedure, shortened: as §4
T3 sequence (P14555 whole entry): T2 sequence (whole entry)

[4] = target: Phospholipase A2 (Homo sapiens) (UniProt P04054); conditions: Apis mellifera; 10 uM
Sequence of Phospholipase A2 (Homo sapiens) (P04054 23-148 limits assumed): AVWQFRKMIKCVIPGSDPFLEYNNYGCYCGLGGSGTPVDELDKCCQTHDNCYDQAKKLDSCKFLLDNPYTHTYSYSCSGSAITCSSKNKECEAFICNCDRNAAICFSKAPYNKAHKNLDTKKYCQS

[5] = target: Phospholipase A2 (Homo sapiens) (UniProt P04054); conditions: Naja naja; 10 uM
[6] = target: T4, Cytosolic phospholipase A2 (Mus musculus, UniProt P47713); experiment: as §1; procedure, shortened: as §2
T4 sequence (P47713 whole entry): T1 sequence (whole entry)

| Structure (SMILES) | I [1] [%] | IC50 [6] [µM] | further results |
| --- | --- | --- | --- |
| CCCCCCCCCCCCCCC(CNCC(=O)OCC)NC(=O)OC(C)(C)C (centres undefined) | 0 |  |  |
| CCCCCCCCCCCCCCC(COCc1ccccc1)N(CC)CC (centres undefined) | 1.9 |  |  |
| CCCCCCCCCCCCCCC(N)CNC(=O)CCCC(=O)O (centres undefined) | 0 |  |  |
| CCCCCCCCCCCCCCC(CO)NCC (centres undefined) | 25.2 |  | I [2]: 80%; IC50 [3]: 3.7 µM; I [4]: 63.5%; I [5]: 62.6% |
| CCCCCCCCCCCCCCC(COCc1ccccc1)NC(=O)/C=C/C(=O)O (centres undefined) | 60.7 | 69.5 |  |
| CCCCCCCCCCCCCCC(COCc1ccccc1)NCC (centres undefined) | 0 |  |  |
| CCCCCCCCCCCCCCC(COC(=O)CCCCCC)NC(=O)CCCCCC (centres undefined) | 2.3 |  |  |
| CCCCCCCCCCCCCCC(=O)NC(CCCCCCCCCCCCCC)COC(=O)CCCCCCCCCCCCCC (centres undefined) | 5.1 |  |  |
| CCCCCCCCCCCCCCC(=O)NC(CCCCCCCCCCCCCC)COC(=O)CCCCCC (centres undefined) | 0.5 |  |  |
| CCCCCCCCCCCCCCC(CO)NCC(=O)O (centres undefined) | 25 |  |  |
| CCCCCCCCCCCCCCC(COCc1ccccc1)NC(=O)CCC(=O)O (centres undefined) | 72 | 62.8 |  |
| CCCCCCCCCCCCCCCC(=O)C(F)(F)F | 67.7 | 11.7 |  |
| CCCCCCCCCCCCCCC(N)CN(CC(=O)OCC)CC(=O)OCC (centres undefined) | 43.9 |  |  |
| CCCCCCCCCCCCCCC(COCc1ccccc1)NC(=O)CCCC(=O)O (centres undefined) | 84.8 | 10.5 |  |
| CCCCCCCCCCCCCCC(N)CN(CC)CC (centres undefined) | 90.6 | 11.9 | I [2]: 82.7%; IC50 [3]: 5.6 µM; I [4]: 57.6%; I [5]: 51.5% |
| CCCCCCCCCCCCCCC(CO)NC(=O)CCCC(=O)O (centres undefined) | 0 |  |  |
